Bioassay records deposited in PubChem by several laboratories.
HUVEC inhibit: inhibitors of HUVEC proliferation, primary screen, cell-based, 384-well; CellTiter-Glo luminescence, 72 h; active compounds read low; viability, % at 10 µM (by protocol); actives 1.1% (n = 86,000);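 active = viability at or below 30%; inactive = viability above 30%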
Cav32 inh: Cav3.2 calcium influx blockers – cell-based, Fluo-4 calcium fluorescence, FDSS, MLSMR library, primary screen. AID 449739, 2010. B-score at 10 µM. Cav3.2-expressing cells; active compounds read low. actives 4% (n = 100,000). Voltage-dependent T-type calcium channel subunit alpha-1H (Homo sapiens), O95180;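 active = single-dose well whose peak fluorescence ratio is a statistical outlier from its plate by either plate-standardised score or position-corrected B-score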
H69AR growth 86K: proliferation blockers of H69AR lung cancer cells, primary screen, cell-based, human, 86K library; viability, % at 10 µM; H69AR lung tumor viability, ATP luminescence, 72 h; active compounds read low; actives 6% (n = 85,000);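 active = viability at or below 40%; inactive = viability above 40%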;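 also: multidrug resistant small cell line overexpressing MRP-1 efflux transporter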
bCat KO growth: primary screen for growth suppressors in beta-catenin knockout HCT116 cells (colon tumor, human) | HCT116 beta-catenin knockout viability, CellTiter-Glo, 60 h; active compounds read low | viability, % at 10 µM | actives 1.5% (n = 140,000);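 active = viability at or under a set limit, the compound median less 4 SD, cut at about 6% in these data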
Fibroblast inh: antiproliferative effect on LL 47 fibroblasts – human, LL 47 cells, CellTiter-Glo luminescence, primary screen; viability, % at 10 µM; LL 47 human lung fibroblast viability, ATP luminescence; active compounds read low; actives 1.1% (n = 85,000);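 active = viability at or below 50% in the single dose screen; inactive = viability above 50%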;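 also: compound exposure lasted 72 h before the ATP readout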
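Material: human lung fibroblast line LL 47, low passage; Evaluation: viability percentage against median untreated-cell control; Buffer or medium: 15% FBS in IMEM; Incubation: 72 h compound exposure at 37 °C after overnight plating; Dosing: 0.1% DMSO in all compound wells; Measured by: CellTiter-Glo luminescence.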
PTEN del growth: growth suppression of PTEN-null HCT116, primary screen, cell-based, CellTiter-Glo | HCT116 PTEN-null viability, 60 h; active compounds read low | viability, % at 10 µM | actives 1.2% (n = 140,000) | AID 827, 2007;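 active = viability at or below a set limit, 4 SD under the median of all tested compounds, cut at about 3.7% in these data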;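 also: PTEN knockout HCT116 line with beta catenin targeted HCT116 as companion control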
Of the large screens only hits and unclear results are named; the others gave an inactive call. An excerpt weighted towards active compounds, which were near 7.1% of everything screened.

COc1ccc(N(CC(=O)NC(C)C)S(=O)(=O)c2ccc(NC(C)=O)cc2)cc1	none (no result: HUVEC inhibit, H69AR growth 86K, Fibroblast inh)
Cc1occc1-c1nnc(SCC(=O)NCc2cccs2)n1-c1ccc(F)cc1	HUVEC inhibit 29
Cc1cccc(NC(=O)CSc2ncnc3c2oc2ccccc23)c1	H69AR growth 86K 30
Cc1nc2ccccc2n1CCC(=O)O	none
Cc1cc(NC(=O)c2ccc(S(=O)(=O)N3CCOCC3)cc2)nc2c1c(=O)oc1ccccc12	none (no result: HUVEC inhibit, Cav32 inh, H69AR growth 86K, Fibroblast inh)
COc1cc(S(=O)(=O)n2nc(C)cc2C)c(OC)cc1Cl	none
O=C(NC1CCCCC1)C(c1cccs1)N(Cc1cccs1)C(=O)c1ccco1 (stereo not drawn)	Cav32 inh -4.1
Cc1cc(NC(=O)c2cnn3c(C(F)F)cc(C4CC4)nc23)no1	none
COC(=O)c1ccccc1NC(=O)c1ccc(COc2ccccc2)o1	none
O=c1c2ccccc2nnn1CSc1nnc(C2COc3ccccc3O2)n1-c1ccccc1 (stereo not drawn)	Cav32 inh -6.05
O=C(Nc1cccc(NC(=O)c2ccc(-c3cccc(Br)c3)o2)c1)c1ccco1	H69AR growth 86K 25.3
CC1Cc2ccccc2N1C(=O)CSc1nnc(-c2ccccc2)c(-c2ccccc2)n1 (stereo not drawn)	none (no result: HUVEC inhibit, H69AR growth 86K, Fibroblast inh)
CCOC(=O)C1CCN(C(=O)Cn2cc(C(=O)C3CC3)c3ccccc32)CC1	H69AR growth 86K 40
COc1cc2c(OC(C)=O)c3c(c(-c4ccc5c(c4)OCO5)c2cc1OC)C(=O)OC3	none (no result: HUVEC inhibit, H69AR growth 86K, bCat KO growth, Fibroblast inh, PTEN del growth)
O=C1CC(c2ccc(F)cc2)CC(O)=C1C=NCCN1CCN(C(=O)Nc2ccccc2)CC1 (stereo not drawn)	Cav32 inh -4.2
CCC(C(=O)OCC(=O)Nc1cc(Cl)cc(Cl)c1)c1ccccc1 (stereo not drawn)	none (no result: HUVEC inhibit, Cav32 inh, H69AR growth 86K, Fibroblast inh)
Cc1ccc(C)c(NC(=O)c2nc(-c3ccccc3)n(-c3ccccc3)n2)c1	Cav32 inh -5.8 (no result: HUVEC inhibit, H69AR growth 86K, Fibroblast inh)
COc1ccc(Cn2c(-c3ccc(Br)cc3)c[n+]3ccccc23)cc1	none (no result: HUVEC inhibit, Cav32 inh, H69AR growth 86K, Fibroblast inh)
COc1ccccc1N(C(=O)NCc1ccccc1)C1=NCC(C)S1 (stereo not drawn)	Cav32 inh -4.69
O=C(N[C@@H](Cc1ccccc1)C(=O)NC1CCCCCC1)c1ccco1	none (no result: HUVEC inhibit, H69AR growth 86K, Fibroblast inh)
CC(C)(C)OC(=O)N1CCOCCOCCN(C(=O)OC(C)(C)C)CCOCC1	none
O=C(CSc1n[nH]c(-c2ccccc2)n1)c1ccc(O)c(O)c1	H69AR growth 86K 27
CC(=O)C1=C(C)NC(SCC(=O)c2ccc(C)cc2)=C(C#N)C1c1ccco1 (stereo not drawn)	Cav32 inh -5
COc1ccc(O)c(/C=N/NC(=S)Nc2cccc(S(=O)(=O)N(C)C)c2)c1	none (no result: HUVEC inhibit, Cav32 inh, H69AR growth 86K, Fibroblast inh)
Cc1ccc2nc(NC(=O)CSc3ncnc4c3oc3ccccc34)sc2c1	H69AR growth 86K 26 (no result: Cav32 inh)
C[C@@]12CCC=C[C@H]1[C@H](c1ccc(C(F)(F)F)cc1)N(Cc1ccccc1)C2=O	none (no result: HUVEC inhibit, H69AR growth 86K, bCat KO growth, Fibroblast inh, PTEN del growth)
Cn1c(SC2=CS(=O)(=O)c3ccccc32)nc2ccccc21	H69AR growth 86K 0.6, bCat KO growth 2.5, Fibroblast inh 2.2, PTEN del growth 1.4
O=C(NCc1ccco1)c1ccccc1NS(=O)(=O)c1cccs1	none
Cc1nn(Cc2ccc(Cl)cc2Cl)c(Cl)c1/C=N/NC(=O)CNc1cccc(C(F)(F)F)c1	bCat KO growth 1.8, PTEN del growth 2.3 (no result: HUVEC inhibit, Cav32 inh, H69AR growth 86K, Fibroblast inh)
Cc1cc(C)n(-c2nc(NCC3CCCO3)c3c4c(sc3n2)COC(C)(C)C4)n1 (stereo not drawn)	H69AR growth 86K 10
CC1CN=C(N(C(=O)Nc2ccccc2)C(C)C)S1 (stereo not drawn)	none
Cc1cccc2sc(NC(=O)C3c4ccccc4Oc4ccccc43)nc12	Cav32 inh -3.3 (no result: HUVEC inhibit, H69AR growth 86K, Fibroblast inh)
COc1cc([N+](=O)[O-])ccc1NC(=S)Nc1cc(C(=O)OC(C)C)cc(C(=O)OC(C)C)c1	none (no result: HUVEC inhibit, Cav32 inh, H69AR growth 86K, Fibroblast inh)
Cc1ccc(C)c(NC(=O)c2cc(-c3ccccc3)nn2-c2ccccc2)c1	none (no result: HUVEC inhibit, Cav32 inh, H69AR growth 86K, Fibroblast inh)
O=C(NCCc1c[nH]c2ccccc12)c1ccc(S(=O)(=O)NCc2ccco2)cc1	H69AR growth 86K 39
O=C(Nc1ccc(-c2nc3ncccc3o2)cc1)c1ccco1	none
Cc1cccc(Nc2nc(N3CCCC3)nc(N3CCCC3)n2)c1	none
Cc1cc(C)c(S(=O)(=O)N2CCCOC2CNC(=O)C(=O)NCc2ccco2)c(C)c1 (stereo not drawn)	none (no result: HUVEC inhibit, Cav32 inh, H69AR growth 86K, Fibroblast inh)
C=C(C)C1CCC(C)=C1COC(=O)Nc1ccccc1 (stereo not drawn)	none (no result: HUVEC inhibit, H69AR growth 86K, Fibroblast inh)
CCOC(=O)c1c(NS(C)(=O)=O)sc2c1CCC(C)C2 (stereo not drawn)	Cav32 inh -10
CC(C)(C)C(=O)[C@@H]1[C@@H]2C(=O)N(Cc3ccccc3)C(=O)[C@@H]2[C@H]2c3ccccc3C=CN12	H69AR growth 86K 34
COc1ccc(N(CC(=O)Nc2cccc(OC)c2)S(=O)(=O)c2c(C)nn(C)c2C)cc1	none
Cc1ccc(Cn2nnc3c(=O)n(CC(=O)c4ccccc4)cnc32)cc1	none
Nc1[nH]nc2c1NN(c1ccc(Cl)cc1Cl)N2	none (no result: HUVEC inhibit, Cav32 inh, H69AR growth 86K, Fibroblast inh)
O=C(Nc1nc(-c2ccncc2)cs1)C1c2ccccc2Oc2ccccc21	none (no result: HUVEC inhibit, Cav32 inh, H69AR growth 86K, Fibroblast inh)
c1ccc(-c2nc(NCc3cccnc3)c3oc4ccccc4c3n2)cc1	H69AR growth 86K 38
COC(=O)[C@H](Cc1ccccc1)NC(=O)O[C@@H]1C(=O)c2cc(Br)ccc2O[C@H]1c1cccc(OC)c1	none (no result: HUVEC inhibit, Cav32 inh, H69AR growth 86K, Fibroblast inh)
COc1cc2c(O)c3c(c(-c4ccc5c(c4)OCO5)c2cc1OC)C(=O)OC3	HUVEC inhibit 2.6, Cav32 inh -4.2, H69AR growth 86K 3.6, bCat KO growth 2.5, Fibroblast inh 11, PTEN del growth 2.6
O=C(CSc1nnnn1-c1ccc2c(c1)OCO2)NCc1ccccc1	H69AR growth 86K 19
CC1=CC(C)C2COC(c3ccc[n+](C)c3)C1C2C (stereo not drawn)	none (no result: HUVEC inhibit, Cav32 inh, H69AR growth 86K, Fibroblast inh)
CCOC(=O)C1=C(C)N=C2SC(C)C(=O)N2C1c1cccc(F)c1 (stereo not drawn)	Cav32 inh -6.5
CC(C)c1cc(C(C)C)c(S(=O)(=O)NNC(=O)c2ccncc2)c(C(C)C)c1	none (no result: HUVEC inhibit, Cav32 inh, H69AR growth 86K, Fibroblast inh)
O=C(COc1ccc(/C=N/NC(=O)c2cc3ccccc3o2)cc1Br)Nc1ccccc1	bCat KO growth 1.8, PTEN del growth 3.5 (no result: HUVEC inhibit, H69AR growth 86K, Fibroblast inh)
C/C(Cn1nc([N+](=O)[O-])cc1C)=N\NC(=O)COc1c(Cl)cc(Cl)cc1Cl	none (no result: HUVEC inhibit, Cav32 inh, H69AR growth 86K, Fibroblast inh)
